# Substitutions are numbered along the chain they refer to. Entries after “also recorded” stand apart in the source; their conditions may differ. Non-standard residues stand in square brackets, D forms with d. No end group written: not given here. pT = C[C@@H](OP(=O)(O)O)[C@H](N)C(=O)O
# B1: EZH2 410-421 peptide, phosphorylated at Thr416 (pTP5) (peptide)
# peptide: ANSRCQ[pT]PIKMK
# B2: EGFP-NIPP1: ectopically expressed EGFP-NIPP1 wild-type (protein)
# chain: MAAAANSGSSLPLFDCPTWAGKPPPGLHLDVVKGDKLIEKLIIDEKKYYLFGRNPDLCDFTIDHQSCSRVHAALVYHKHLKRVFLIDLNSTHGTFLGHIRLEPHKPQQIPIDSTVSFGASTRAYTLREKPQTLPSAVKGDEKMGGEDDELKGLLGLPEEETELDNLTEFNTAHNKRISTLTIEEGNLDIQRPKRKRKNSRVTFSEDDEIINPEDVDPSVGRFRNMVQTAVVPVKKKRVEGPGSLGLEESGSRRMQNFAFSGGLYGGLPPTHSEAGSQPHGIHGTALIGGLPMPYPNLAPDVDLTPVVPSAVNMNPAPNPAVYNPEAVNEPKKKKYAKEAWPGKKPTPSLLI
# modifications: left off: EGFP, end not stated, kept
# B3: FHA mutant: EGFP-NIPP1 with mutated FHA domain (protein)
# chain: B2 chain with S68A, R69A, V70A, H71A
# modifications: left off: EGFP, end not stated, kept
# B4: NIPP1: recombinant His-NIPP1, or immunoprecipitated EGFP-NIPP1/PP1 complex (protein, UniProt Q12972 1-351, looked up)
# Nuclear inhibitor of protein …: B2 chain
# modifications: His tag
# Experiments:
# EGFP-EZH2 [1] = type: cell-based, mouse; conditions: 100 µM roscovitine, 2 h preincubation, HEK293T cells
# In short: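 HEK293T cells were transfected (Jetprime) with EGFP-tagged mouse EZH2, then preincubated with the CDK inhibitor roscovitine before lysis. EGFP-EZH2 was probed by immunoblot with a rabbit antibody raised against the Thr416-phosphorylated peptide (residues 410–421) coupled to KLH. The antibody was affinity-purified on non-phospho and phospho-peptide–BSA columns. Detection was by ECL imaging.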
# NIPP1 FHA domain = NIPP1 FHA domain (Homo sapiens, UniProt Q12972); assay: NMR titration; type: binding
# In short: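 ¹⁵N-labelled NIPP1 FHA domain was expressed in E. coli grown in M9 with ¹⁵NH₄Cl, His₆-MBP tag removed by TEV, and purified by size exclusion. The domain (0.1 mM) in 20 mM BisTris pH 6.3, 50 mM NaCl, 5 mM DTT was titrated with increasing mouse EZH2 dodecapeptide concentrations at 298 K (500 MHz, 2D ¹H,¹⁵N HSQC). Kd came from nonlinear fitting of CSP versus peptide concentration.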
# [2] = test system: EZH2-FHA interaction (EGFP-EZH2 / GST-FHA of NIPP1); assay: Competition GST pull-down of EGFP-EZH2 with EZH2 dodecapeptides; type: binding; conditions: 1 mM of the indicated EZH2 dodecapeptides
# EED, SUZ12 and RbAp48 = assay: PRC2 components in immunoprecipitated EGFP-EZH2 complexes; type: binding; conditions: immunoblot, Supplementary Figure S5
# PP1 = PP1 associated with immunoprecipitated EGFP-EZH2; type: binding; conditions: HEK293T cell lysates, immunoblot
# In short: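 EGFP-EZH2 (wild-type or TP5 mutant; EGFP-βgal control) was transiently expressed in HEK293T cells and immunoprecipitated from lysates. Lysis buffers contained 20 mM NaF, 5 µM leupeptin, 0.5 mM PMSF and 0.5 mM benzamidine. Co-precipitated PP1 was detected by immunoblotting with ECL.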
# endogenous NIPP1 = assay: Co-immunoprecipitation of EZH2 fusions with endogenous NIPP1; type: binding; conditions: HEK293T cell lysates
# EGFP-EZH2 [3] = assay: Phosphorylation status of EGFP-EZH2 TP mutants in cells; type: cell-based, mouse; conditions: EGFP-EZH2 mutant from cells, immunoblot
# In short: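 EGFP-tagged mouse EZH2 variants (EGFP alone as control) were expressed in cells and isolated by EGFP trap. Elution used 0.2 M glycine pH 2.5 for 90 s, immediately neutralised with 1 M Tris pH 10.8. Eluates were immunoblotted with a pan-phospho-Thr-Pro antibody and an affinity-purified phospho-Thr416 (pTP5) antibody. Blots were visualised by ECL and quantified by densitometry.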
# NIPP1-FHA domain = assay: GST pull-down of EGFP-EZH2 TP mutants with GST-FHA; type: binding; conditions: Thr to Ala mutants, n = 4
# In short: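 Mouse EZH2 Thr→Ala mutants were made by site-directed mutagenesis in an EGFP-IRES-puro vector and transfected with Jetprime. Lysis buffers contained NaF, leupeptin, PMSF and benzamidine.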
# EGFP-EZH2 [4] = assay: In vitro phosphorylation of EGFP-EZH2 by cyclinA/CDK2; type: biochemical, mouse; conditions: autoradiography, γ32P-ATP, cyclinA/CDK2, 60 min, 30°C
# In short: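 Purified EGFP-tagged mouse EZH2 was incubated 60 min at 30°C with recombinant cyclinA/CDK2 (bacterially expressed). Buffer: 20 mM Tris/HCl pH 7.5, 2 mM DTT, 0.1 mg/ml BSA, 2 mM MgAc, 100 µM ATP, with or without γ³²P-ATP.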
# [5] = molecular target: NIPP1 FHA domain (15N-labelled, for NMR); assay: NMR titration
# EZH2, EED and SUZ12 = assay: EGFP trap of EGFP-NIPP1 and co-precipitation of core PRC2 components; type: binding; conditions: EGFP-NIPP1 WT or FHAm, HEK293T cell lysates
# In short: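 EGFP-NIPP1 is expressed in HEK293T cells by plasmid transfection (Jetprime) and captured by EGFP trap from lysates. Lysis buffer contains 20 mM NaF, 5 µM leupeptin, 0.5 mM PMSF and 0.5 mM benzamidine. Co-precipitated proteins are detected by immunoblotting, using anti-EZH2 (AC-22), an in-house rabbit anti-EED raised against His-EED, and anti-SUZ12 (3C1.2).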
# EGFP-EZH2 [6] = assay: In vitro dephosphorylation of EGFP-EZH2 by PP1; type: biochemical, mouse
# In short: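 Mouse EGFP-EZH2 is expressed in HEK293T cells and isolated by immunoprecipitation or EGFP trap. It is incubated 30 min at 30°C in 50 mM Tris/HCl pH 7.5, 1 mM DTT, 0.1 mg/ml BSA with one of: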
molecule,measurement,setting,value
CC[C@H](CO)Nc1nc(NCc2ccccc2)c2ncn(C(C)C)c2n1 [roscovitine],binding of EGFP-EZH2 to GST-FHA,EGFP-EZH2 [1],abolished
same,detection of EGFP-EZH2 by pTP5 antibody,EGFP-EZH2 [1],not detected
ANSRCQ(p)TPIKMK [pTP5],saturation of binding,NIPP1 FHA domain; 10-fold molar excess of the peptide,Saturation was not achieved even after a 10-fold molar excess of the peptide
same,binding of purified FHA domain to EZH2-derived dodecapeptide,NIPP1 FHA domain; summary in Discussion,interacts rather poorly
same,EZH2-FHA interaction in presence of peptide,[2],decreased EZH2-FHA interaction
EZH2-WT: EGFP- or Dam-tagged wild-type mouse EZH2,"abundance of EED, SUZ12 and RbAp48 in complex","EED, SUZ12 and RbAp48",equally abundant
same,associated PP1,PP1,contained the same amount of PP1
EZH2-mTP5: EZH2 with Thr416 (TP5) mutated to Ala,co-immunoprecipitation with endogenous NIPP1,endogenous NIPP1,no longer co-immunoprecipitated with endogenous NIPP1
same,pTP5 signal,EGFP-EZH2 [3],not detected
same,binding of EZH2 TP mutant to GST-FHA,NIPP1-FHA domain,complete loss of binding
same,"abundance of EED, SUZ12 and RbAp48 in complex","EED, SUZ12 and RbAp48",equally abundant
same,in vitro phosphorylation of EZH2 by CDK2,EGFP-EZH2 [4],moderately reduced
same,associated PP1,PP1,contained the same amount of PP1
B1,Kd,[5],1900 µM
B2,co-precipitation of PRC2 components,"EZH2, EED and SUZ12","Both EZH2 and EED co-precipitated; also recorded: SUZ12, which interacts directly with EZH2 but not with EED ([19]), only co-precipitated with the WT NIPP1 fusion"
B3,co-precipitation of PRC2 components,"EZH2, EED and SUZ12",only EED co-sedimented
B4,effect on PP1-mediated dephosphorylation of EGFP-EZH2,"EGFP-EZH2 [6]; 500 nM PP1, recombinant His-NIPP1 4.5 µM to 55 nM",abolished
same,dephosphorylation of EGFP-EZH2 by immunoprecipitated NIPP1/PP1,EGFP-EZH2 [6]; after pretreatment with trypsin,the immunoprecipitate dephosphorylated EGFP-EZH2
same,dephosphorylation of EGFP-EZH2 by immunoprecipitated NIPP1/PP1,"EGFP-EZH2 [6]; without trypsin pretreatment, co-precipitated PP1 present",not dephosphorylated

# Source: paper PMC3553949 (Nucleic Acids Research, 2012)
